This is a sample that favours compounds with a hit; in the whole collection about 1.7% have one here.
Scp-1 inhibitor: inhibitors of human Scp-1 phosphatase. Recombinant Scp1, phosphopeptide, malachite green phosphate absorbance. inhibition, % at 20 µM. 0.88% of 340,000 active;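 active = inhibition above about 50% at 20 µM, limit read from the data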;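 note: plate controls were DMSO wells with enzyme for no effect and wells lacking enzyme for full effect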
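Assay system: SCP-1 catalytic fragment, aa 76-261 | Buffer or medium: Tris acetate buffer pH 5.5 with MgCl2 and Tween-20 | Compound: One concentration, 20 µM, with 1.0% DMSO | Also added: Phospho 17-mer peptide substrate | Signal: Absorbance at 630 nm | Incubation: 45 min enzyme reaction at room temperature | Measure: % inhibition of SCP-1 phosphate liberation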
STEP block: blocks human striatal-enriched tyrosine phosphatase; P54829; recombinant STEP, OMFP fluorogenic substrate, fluorescence; inhibition, % at 20 µM; 0.25% of 360,000 active;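 active = inhibition at 20 µM, scaled per plate between control wells, above about 37%, limit read from the data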;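 note: 0% = DMSO with enzyme and substrate and 100% = substrate only without enzyme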
Target sequence (P54829 whole entry, looked up): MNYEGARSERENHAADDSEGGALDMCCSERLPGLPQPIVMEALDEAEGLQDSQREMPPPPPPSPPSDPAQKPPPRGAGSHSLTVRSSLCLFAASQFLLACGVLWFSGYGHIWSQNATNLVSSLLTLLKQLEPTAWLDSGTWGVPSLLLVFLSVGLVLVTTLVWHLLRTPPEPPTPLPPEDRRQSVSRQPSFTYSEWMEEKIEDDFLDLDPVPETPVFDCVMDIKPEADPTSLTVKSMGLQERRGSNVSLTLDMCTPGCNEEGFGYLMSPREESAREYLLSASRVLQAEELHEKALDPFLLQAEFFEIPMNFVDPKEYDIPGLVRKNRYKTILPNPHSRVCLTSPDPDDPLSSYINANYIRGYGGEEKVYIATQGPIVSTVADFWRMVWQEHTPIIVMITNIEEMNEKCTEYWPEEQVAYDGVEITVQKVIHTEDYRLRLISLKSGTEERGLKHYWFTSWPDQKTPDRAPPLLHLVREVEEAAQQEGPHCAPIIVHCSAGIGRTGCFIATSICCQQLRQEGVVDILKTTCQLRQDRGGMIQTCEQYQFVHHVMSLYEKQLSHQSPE
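Material: STEP (striatal-enriched tyrosine phosphatase) enzyme, cell-free | Medium: 50 mM Bis-Tris pH 6.0 with 2.5 mM DTT and 0.005% Tween 20 | Read-out: Percent inhibition scaled to no-enzyme and uninhibited-enzyme controls, plate-pattern corrected | Signal: Fluorescence read at 480 nm ex / 540 nm em | Times: 20 min reaction, room temperature, in the dark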
DNMT1 block: DNMT1 (human) enzyme inhibition. P26358. DNMT1 molecular beacon, Hinp1I cleavage, fluorescence. inhibition (reported as % activation of signal), % at 10 µM. 0.83% of 360,000 active; in the data active = inhibition above about 50%
SUMO1 PPI mod: alters human SUMO1 binding to SIM partners. P63165. SUMO1 binding to a labelled peptide, TR-FRET, 1 h. inhibition, % at 20 µM. 0.33% of 360,000 active. AID 602429; in the data active = inhibition above about 37%
LMPTP block: LMPTP (human) inhibition; P24666; recombinant LMPTP-A, OMFP fluorogenic substrate, fluorescence intensity; inhibition, % at 20 µM; 0.22% of 360,000 active;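 active = compounds that cut the enzyme signal by at least half of the control window in the single-dose screen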;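 note: plate controls were DMSO wells with enzyme plus substrate for no effect and substrate without enzyme for full effect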
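test system = LMPTP-A | amount = 0.625 nM LMPTP-A final | reagent = fluorogenic phosphatase substrate OMFP at 400 µM final | incubation = 50 min at room temperature | benchmarks = no-enzyme low control, uninhibited high control | medium = Bis-Tris pH 6.0, DTT, detergent | signal = fluorescence intensity of OMFP turnover product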
* marks the source's active call; other numbers are inactive results; . = not tested or not shown.

SMILES	Scp-1 inhibitor	STEP block	DNMT1 block	SUMO1 PPI mod	LMPTP block
COCCCNC(=O)CSc1ccsc1[N+](=O)[O-]	19.1	1.3	0.2	-18.0	1.0
Cc1cc(C)c(C#N)c(N2CCCC2)n1	-5.6	0.5	0.3	2.2	-0.9
COc1ccc2c(C(=O)c3ccc(C)cc3)n(Cc3ccc(C(N)=O)cc3)[n+]([O-])c2c1	16.4	2.7	-9.2	-21.4	-1.4
O=C1C(c2ccnc3ccccc23)=C(O)c2ccccc21	-5.2	0.0	51.6*	22.3	-0.3
CCOC(=O)Nc1cc2c(c(N)n1)N=C(c1ccccc1)CN2	14.6	-0.4	53.4*	-42.3	2.0
O=C1COc2ccc(C(=O)COC(=O)c3ccco3)cc2N1	-8.4	0.5	1.8	-4.1	2.4
c1coc(CSSCc2ccco2)c1	21.5	16.5	101.2*	13.9	18.8
CCc1ccc(N=C2NC(=O)/C(=C/c3cc(Br)c(OCC(=O)O)c(OC)c3)S2)cc1	28.0	97.3*	37.3	18.2	59.1*
Cc1ccc(-c2csc(N3CCN(CCCn4c(C(F)(F)F)nc5ccccc54)CC3)n2)cc1	-0.2	-3.6	-3.7	4.7	4.4
Cc1ccc(-c2ccc(CCC(=O)O)n2Cc2ccco2)cc1	-3.6	-16.7	56.7*	2.3	6.2
Nc1c(C(=O)NCC2CCCO2)sc2nc3c(c(-c4ccco4)c12)CC/C3=C\c1ccco1 (centres undefined)	80.7*	37.2*	101.3*	68.9*	69.7*
O=c1[nH]c(=S)[nH]c2c1C(c1ccc(Br)cc1)c1c([nH]c(=S)[nH]c1=O)O2	97.5*	91.8*	67.4*	115.3*	68.1*
COc1ccc(CCC(=O)Nc2c(-c3ccc(N(C)C)cc3)[nH][nH]c2=O)cc1	.	8.2	58.3*	47.0*	13.0
O=C1C(Cl)=C(N2CCCCC2)C(=O)C(Cl)=C1c1cnc(N2CCCCC2)s1	5.6	7.8	84.0*	10.9	16.5
O=C1c2ccccc2C(=O)C1c1ccnc2ccccc12	-7.8	-13.0	55.7*	21.0	2.1
CCCCNC(=O)C1(C)CCN1C(=O)c1cc(OC)ccc1Br (centres undefined)	.	-1.4	-1.1	1.5	0.0
Fc1c(F)c(C(F)(F)F)c(F)c(F)c1N/N=C\c1cccs1	-3.7	-1.7	-6.8	40.6*	2.4
CN(C)S(=O)(=O)c1ccc(C(=O)OCC(=O)c2ccc3c(c2)NC(=O)CO3)cc1	-8.4	5.5	41.2	15.1	56.9*
CC(CNC(=O)c1cccs1)c1ccc([N+](=O)[O-])cc1 (centres undefined)	4.7	-2.6	-2.9	55.5*	-1.4
COC(=O)c1ccccc1NC(=O)CSc1nc(NC(=O)c2ccccc2)c2c(C)c(C)oc2n1	-4.2	1.4	-7.8	66.5*	1.7
COc1ccc(OC)c(CN2CCN(C(=O)c3ccc(NS(=O)(=O)c4cccc([N+](=O)[O-])c4)cc3)CC2)c1	-3.4	-1.3	-0.7	-16.1	0.8
O=C(OCc1nc2ccsc2c(=O)[nH]1)c1ccco1	1.4	-4.8	2.4	3.1	-0.1
O=C1C(Nc2ccc(O)cc2)=C/C(=N/S(=O)(=O)c2cccs2)c2ccccc21	-8.4	1.5	67.3*	52.1*	10.1
O=c1cc(CN2CCN(Cc3ccccc3)CC2)c2ccc(O)c(O)c2o1	28.9	4.2	4.1	-8.7	55.3*
O=S(=O)(Nc1cc2nc3ccccc3nc2n1Cc1ccccc1)c1ccc(Cl)cc1	-14.0	-12.9	89.2*	51.4*	38.0
Oc1ccc(Nc2nc3ccccc3nc2Nc2ccc(O)cc2)cc1	60.3*	-3.1	-16.2	5.4	3.5
O=c1[nH]nc(CNc2ccc(C(F)(F)F)cc2)c2ccccc12	4.5	-0.4	-0.4	3.7	-0.4
COc1ccc(-c2oc3ccccc3c2C#Cc2cncn2C)cc1	8.1	4.5	-2.0	-2.0	4.2
COC(=O)[C@@]12C[C@@H](CC(=O)NCc3ccc(C)o3)C(=O)N(Cc3ccco3)C1=CCC(C)(C)C2	.	.	.	5.5	1.1

Screening data as filed in PubChem BioAssay.
